Test results reported in ChEMBL document CHEMBL1154352, “Toll-like receptor 7 selective synthetic oligoribonucleotide agonists: synthesis and structure-activity relationship studies” (J Med Chem, 2009).
Activity calls are given as the source filed them. The rule behind the calls is not given here.

Tests used:
[1] = Metabolic stability in human serum assessed as full length product remaining after 10 mins by HPLC; format: ADME, cell-free; conditions: read-out: Stability
How it was run: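 About 0.5 A260 units compound in 1% human serum in PBS, 37 °C; aliquot taken at 10 min, analysed by anion-exchange HPLC for percent intact full-length product.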

[2] = biological target: T1, Toll-like receptor 8 (Homo sapiens) (UniProt Q9NR97); experiment: Activation of human TLR8 expressed in HEK293XL assessed as fold induction of NF-kappaB activity at 50 ug/ml after 18 hrs by reporter gene assay relative to control
T1 sequence (whole entry): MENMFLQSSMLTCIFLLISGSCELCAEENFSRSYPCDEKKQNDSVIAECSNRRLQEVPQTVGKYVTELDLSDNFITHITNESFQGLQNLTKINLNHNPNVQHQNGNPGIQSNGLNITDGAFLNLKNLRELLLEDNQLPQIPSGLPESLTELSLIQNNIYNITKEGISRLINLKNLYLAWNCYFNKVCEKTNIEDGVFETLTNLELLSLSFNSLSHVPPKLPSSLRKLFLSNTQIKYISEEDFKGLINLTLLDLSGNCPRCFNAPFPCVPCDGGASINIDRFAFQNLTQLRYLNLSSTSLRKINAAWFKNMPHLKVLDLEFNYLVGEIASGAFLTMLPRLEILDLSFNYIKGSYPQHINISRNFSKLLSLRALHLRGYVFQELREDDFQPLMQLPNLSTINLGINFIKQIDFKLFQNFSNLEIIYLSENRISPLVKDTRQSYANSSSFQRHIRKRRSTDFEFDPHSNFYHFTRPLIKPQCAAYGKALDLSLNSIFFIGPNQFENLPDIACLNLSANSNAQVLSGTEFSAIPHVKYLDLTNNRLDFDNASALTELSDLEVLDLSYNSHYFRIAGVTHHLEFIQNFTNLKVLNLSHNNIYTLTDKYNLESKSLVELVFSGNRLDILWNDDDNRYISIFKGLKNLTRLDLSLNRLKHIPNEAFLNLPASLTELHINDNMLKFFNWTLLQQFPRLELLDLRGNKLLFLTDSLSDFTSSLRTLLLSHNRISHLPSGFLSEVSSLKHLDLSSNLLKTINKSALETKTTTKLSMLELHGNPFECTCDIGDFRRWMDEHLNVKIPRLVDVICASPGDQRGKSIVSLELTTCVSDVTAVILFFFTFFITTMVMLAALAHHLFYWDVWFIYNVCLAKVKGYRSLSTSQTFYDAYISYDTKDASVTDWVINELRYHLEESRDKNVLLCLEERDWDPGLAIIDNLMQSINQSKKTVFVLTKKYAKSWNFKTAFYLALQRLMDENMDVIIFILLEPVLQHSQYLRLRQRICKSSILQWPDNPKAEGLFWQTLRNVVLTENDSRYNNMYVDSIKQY
How it was run: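 HEK293 cells stably expressing human TLR7 or TLR8, transiently transfected with SEAP reporter plasmid; medium replaced, SIMRA compounds added, 18 h incubation. Supernatant SEAP measured by QuantiBlue; expressed as fold increase in NF-κB activity over PBS control. Tabulated data at 50 μg/mL, representative of three independent experiments.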

PBMC [3] = experiment: Immunomodulatory activity in human PBMC assessed as induction of IL12 at 50 ug/ml after 24 hrs; format: functional, cell-based
How it was run: (§1)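 Human PBMCs plated at 5 × 10^6 cells/mL; compounds dissolved in PBS added at various concentrations, 37 °C for 24 h. Supernatant cytokines/chemokines quantified with human Luminex multiplex kit.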

PBMC [4] = experiment: Immunomodulatory activity in human PBMC assessed as induction of TNFalpha at 50 ug/ml after 24 hrs; format: functional, cell-based; how it was run: as §1
PBMC [5] = experiment: Immunomodulatory activity in human PBMC assessed as induction of IFNalpha at 50 ug/ml after 24 hrs; format: functional, cell-based; how it was run: as §1
PBMC [6] = experiment: Immunomodulatory activity in human PBMC assessed as induction of MIP1alpha at 50 ug/ml after 24 hrs; format: functional, cell-based; how it was run: as §1
PBMC [7] = experiment: Immunomodulatory activity in human PBMC assessed as induction of MIP1beta at 50 ug/ml after 24 hrs; format: functional, cell-based; how it was run: as §1
PBMC [8] = experiment: Immunomodulatory activity in human PBMC assessed as induction of IP10 at 50 ug/ml after 24 hrs; format: functional, cell-based; how it was run: as §1
PBMC [9] = experiment: Immunomodulatory activity in human PBMC assessed as induction of MCP1 at 50 ug/ml after 24 hrs; format: functional, cell-based; how it was run: as §1
PBMC [10] = experiment: Immunomodulatory activity in human PBMC assessed as induction of IL6 at 50 ug/ml after 24 hrs; format: functional, cell-based; how it was run: as §1
PBMC [11] = experiment: Immunomodulatory activity in human PBMC assessed as induction of IL1-beta at 50 ug/ml after 24 hrs; format: functional, cell-based; how it was run: as §1
Homo sapiens [12] = species: Homo sapiens; experiment: Immunostimulatory activity in human pDC assessed as induction of IP10 at 100 ug/ml after 24 hrs; format: functional
How it was run: (§2)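 Human pDCs plated at 1 × 10^6 cells/mL; compounds in PBS added, 37 °C for 24 h; supernatant cytokines/chemokines by human Luminex multiplex kit.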

Homo sapiens [13] = species: Homo sapiens; experiment: Immunostimulatory activity in human pDC assessed as induction of IL6 at 100 ug/ml after 24 hrs; format: functional; how it was run: as §2
Homo sapiens [14] = species: Homo sapiens; experiment: Immunostimulatory activity in human mDC assessed as induction of IFNalpha at 100 ug/ml after 24 hrs; format: functional
How it was run: (§3)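 Human mDCs isolated from PBMCs by CD19+ B-cell depletion then BDCA1 positive selection; plated at 1 × 10^6 cells/mL, compounds in PBS, 37 °C for 24 h; supernatant cytokines by human Luminex multiplex. Representative of four independent experiments.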

Homo sapiens [15] = species: Homo sapiens; experiment: Immunostimulatory activity in human mDC assessed as induction of IP10 at 100 ug/ml after 24 hrs; format: functional; how it was run: as §3
Homo sapiens [16] = species: Homo sapiens; experiment: Immunostimulatory activity in human mDC assessed as induction of IL12 at 100 ug/ml after 24 hrs; format: functional; how it was run: as §3
Homo sapiens [17] = species: Homo sapiens; experiment: Immunostimulatory activity in human mDC assessed as induction of IL6 at 100 ug/ml after 24 hrs; format: functional; how it was run: as §3
Homo sapiens [18] = species: Homo sapiens; experiment: Immunostimulatory activity in human mDC assessed as induction of TNFalpha at 100 ug/ml after 24 hrs; format: functional; how it was run: as §3

Work on `Nc1ccn([C@@H]2O[C@H](COP(=O)(S)O[C@H]3[C@@H](O)[C@H](n4cnc5c(=O)[nH]c(N)nc54)O[C@@H]3COP(=O)(S)O[C@H]3[C@@H](O)[C@H](n4ccc(=O)[nH]c4=O)O[C@@H]3COP(=O)(S)OCCCO)[C@@H](OP(=O)(S)OC[C@H]3O[C@@H](n4ccc(=O)[nH]c4=O)[C@H](O)[C@@H]3OP(=O)(S)OC[C@H]3O[C@@H](n4cnc5c(=O)[nH]c(N)nc54)[C@H](O)[C@@H]3OP(=O)(S)OC[C@H]3O[C@@H](n4ccc(N)nc4=O)[C@H](O)[C@@H]3OP(=O)(S)OC[C@H]3O[C@@H](n4ccc(=O)[nH]c4=O)[C@H](O)[C@@H]3OP(=O)(S)OC[C@H]3O[C@@H](n4ccc(=O)[nH]c4=O)[C@H](O)[C@@H]3OP(=O)(S)OC[C@H]3O[C@@H](n4cnc5c(=O)[nH]c(N)nc54)[C@H](O)[C@@H]3OP(=O)(S)OC[C@H]3O[C@@H](n4ccc(=O)[nH]c4=O)[C@H](O)[C@@H]3OP(=O)(S)OC[C@H]3O[C@@H](n4cnc5c(=O)[nH]c(N)nc54)[C@H](O)[C@@H]3OP(=O)(S)OCC(O)COP(=O)(S)O[C@H]3[C@@H](O)[C@H](n4cnc5c(=O)[nH]c(N)nc54)O[C@@H]3COP(=O)(S)O[C@H]3[C@@H](O)[C@H](n4ccc(=O)[nH]c4=O)O[C@@H]3COP(=O)(S)O[C@H]3[C@@H](O)[C@H](n4cnc5c(=O)[nH]c(N)nc54)O[C@@H]3COP(=O)(S)O[C@H]3[C@@H](O)[C@H](n4ccc(=O)[nH]c4=O)O[C@@H]3COP(=O)(S)O[C@H]3[C@@H](O)[C@H](n4ccc(=O)[nH]c4=O)O[C@@H]3COP(=O)(S)O[C@H]3[C@@H](O)[C@H](n4ccc(N)nc4=O)O[C@@H]3COP(=O)(S)O[C@H]3[C@@H](O)[C@H](n4cnc5c(=O)[nH]c(N)nc54)O[C@@H]3COP(=O)(S)O[C@H]3[C@@H](O)[C@H](n4ccc(=O)[nH]c4=O)O[C@@H]3COP(=O)(S)O[C@H]3[C@@H](O)[C@H](n4ccc(N)nc4=O)O[C@@H]3COP(=O)(S)O[C@H]3[C@@H](O)[C@H](n4cnc5c(=O)[nH]c(N)nc54)O[C@@H]3COP(=O)(S)O[C@H]3[C@@H](O)[C@H](n4ccc(=O)[nH]c4=O)O[C@@H]3COP(=O)(S)OCCCO)[C@H]2O)c(=O)n1` (stereo partly drawn) yielded a remaining at 10 min [1] of 78%, a fold change (FC) [2] of 9.2 and an Activity (PBMC [3]) of 570 pg/mL. For the same molecule, the Activity (PBMC [4]) was 541 pg/mL, the Activity (PBMC [5]) was 56 pg/mL and the Activity (PBMC [6]) was 4760 pg/mL. The Activity (PBMC [7]) was 5730 pg/mL, the Activity (PBMC [8]) was 24 pg/mL and the Activity (PBMC [9]) was 46700 pg/mL. The Activity (PBMC [10]) was 3980 pg/mL, the Activity (PBMC [11]) was 568 pg/mL and the Activity (Homo sapiens [12]) was “Active”. For the same molecule, the Activity (Homo sapiens [13]) was “Active”, the Activity (Homo sapiens [14]) was “Active” and the Activity (Homo sapiens [15]) was “Active”. For the same molecule, the Activity (Homo sapiens [16]) was “Active”, the Activity (Homo sapiens [17]) was “Active” and the Activity (Homo sapiens [18]) was “Active”.
